What was measured:
[1] = biological target: T1, Alpha-1B adrenergic receptor (Homo sapiens, UniProt P35368); assay: Intrinsic activity at human alpha1B adrenergic receptor expressed in CHOK1 cells co-expressing aequorin assessed as inhibition of agonist induced calcium mobilization preincubated for 15 mins followed by agonist addition measured for 20 secs in presence of coelenterazine H by luminescence assay; format: cell-based, CHO-K1
T1 sequence (P35368 whole entry): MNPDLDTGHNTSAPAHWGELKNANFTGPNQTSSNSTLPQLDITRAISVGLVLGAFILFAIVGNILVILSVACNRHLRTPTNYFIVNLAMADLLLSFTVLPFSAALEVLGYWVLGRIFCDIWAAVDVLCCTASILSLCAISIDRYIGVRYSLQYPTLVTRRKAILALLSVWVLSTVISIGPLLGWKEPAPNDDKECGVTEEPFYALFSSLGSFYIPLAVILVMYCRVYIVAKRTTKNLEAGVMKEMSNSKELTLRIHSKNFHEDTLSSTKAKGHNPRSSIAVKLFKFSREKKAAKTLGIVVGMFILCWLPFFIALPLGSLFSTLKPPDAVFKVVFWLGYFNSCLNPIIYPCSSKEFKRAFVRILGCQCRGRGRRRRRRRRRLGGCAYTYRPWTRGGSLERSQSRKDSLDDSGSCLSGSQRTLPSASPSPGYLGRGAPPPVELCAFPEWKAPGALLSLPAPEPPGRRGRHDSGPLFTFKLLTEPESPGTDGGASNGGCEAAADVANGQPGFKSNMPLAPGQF
Outline: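 Frozen ready-to-use cells stably expressing α1B receptor and aequorin, resuspended in assay buffer with 5 µM coelenterazine h and rotated overnight at rt in the dark. Diluted to 5000 cells/20 µL. Agonist mode: cells injected onto ligands, light recorded 20 s. Antagonist mode: 15 min with compound at room temperature, then agonist at 3× EC80 final, light recorded 20 s. Mean EC50 from three experiments.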

[2] = biological target: T2, Adrenergic receptor alpha-1 (Rattus norvegicus, UniProt P15823+P23944+P43140); assay: Displacement of [3H]-Prazosin from alpha1 adrenergic receptor in rat brain cerebral cortex membranes by liquid scintillation counting analysis; format: cell membranes, Membrane
T2 sequence (P15823 whole entry): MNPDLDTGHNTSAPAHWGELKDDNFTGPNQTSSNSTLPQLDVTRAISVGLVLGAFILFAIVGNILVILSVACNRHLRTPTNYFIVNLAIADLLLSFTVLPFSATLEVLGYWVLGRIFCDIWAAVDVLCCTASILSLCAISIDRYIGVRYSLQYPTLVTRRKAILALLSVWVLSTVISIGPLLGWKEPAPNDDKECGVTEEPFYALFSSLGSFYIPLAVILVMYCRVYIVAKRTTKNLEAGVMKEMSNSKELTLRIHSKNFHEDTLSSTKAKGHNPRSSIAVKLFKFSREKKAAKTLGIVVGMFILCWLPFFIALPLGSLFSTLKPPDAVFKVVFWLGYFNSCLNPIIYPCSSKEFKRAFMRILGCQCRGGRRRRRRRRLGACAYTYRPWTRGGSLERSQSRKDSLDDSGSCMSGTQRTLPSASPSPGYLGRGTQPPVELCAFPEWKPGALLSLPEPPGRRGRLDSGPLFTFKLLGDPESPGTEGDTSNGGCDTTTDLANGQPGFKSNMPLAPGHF
T2 sequence (P23944 whole entry): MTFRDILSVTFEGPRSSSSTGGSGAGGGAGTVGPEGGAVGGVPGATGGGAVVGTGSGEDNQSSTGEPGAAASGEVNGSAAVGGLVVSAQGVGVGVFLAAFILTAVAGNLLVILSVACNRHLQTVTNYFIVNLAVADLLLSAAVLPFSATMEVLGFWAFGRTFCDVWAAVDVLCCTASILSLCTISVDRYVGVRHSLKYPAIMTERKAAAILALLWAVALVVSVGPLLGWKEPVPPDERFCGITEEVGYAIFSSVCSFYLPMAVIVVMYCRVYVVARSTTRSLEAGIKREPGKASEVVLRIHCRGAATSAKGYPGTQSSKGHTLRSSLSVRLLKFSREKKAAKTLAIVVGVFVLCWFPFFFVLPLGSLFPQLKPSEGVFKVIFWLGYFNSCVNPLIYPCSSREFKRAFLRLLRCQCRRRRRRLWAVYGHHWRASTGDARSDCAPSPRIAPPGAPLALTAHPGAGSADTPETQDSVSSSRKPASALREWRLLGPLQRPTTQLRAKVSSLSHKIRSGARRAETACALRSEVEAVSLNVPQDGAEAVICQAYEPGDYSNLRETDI
T2 sequence (P43140 whole entry): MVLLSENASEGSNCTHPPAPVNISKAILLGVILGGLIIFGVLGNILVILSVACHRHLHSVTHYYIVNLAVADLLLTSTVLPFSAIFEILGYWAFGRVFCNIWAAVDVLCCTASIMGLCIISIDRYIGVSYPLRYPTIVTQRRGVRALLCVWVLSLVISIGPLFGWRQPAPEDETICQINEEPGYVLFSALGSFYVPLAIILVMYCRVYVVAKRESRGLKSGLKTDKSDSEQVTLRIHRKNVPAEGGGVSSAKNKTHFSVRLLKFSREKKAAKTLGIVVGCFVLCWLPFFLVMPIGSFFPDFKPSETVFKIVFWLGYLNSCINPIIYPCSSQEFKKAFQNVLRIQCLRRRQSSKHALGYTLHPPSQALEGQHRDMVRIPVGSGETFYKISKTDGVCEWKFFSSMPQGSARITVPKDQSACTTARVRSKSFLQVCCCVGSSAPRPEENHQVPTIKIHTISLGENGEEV
Outline: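 Rat cerebral cortex homogenized in ice-cold 50 mM Tris–HCl (pH 7.6), spun at 20,000 g for 20 min (0–4 °C), resuspended and spun again. Membranes incubated with 0.2 nM [3H]-prazosin (α1) or 2 nM [3H]-clonidine (α2) and seven to eight compound concentrations (10^-11 to 10^-4 M). Non-specific binding defined with 10 µM phentolamine (prazosin) or 10 µM clonidine (clonidine). Ended by GF/C filtration, counted by liquid scintillation. Run in duplicate; Ki from two independent experiments.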

EC50 [1] | Ki [2] | Compound
12.7 nM | 56 nM | COc1ccccc1OCCN1CCC(CNS(=O)(=O)c2cc(Cl)ccc2F)CC1
14.1 nM | 48 nM | COc1ccccc1OCCN1CCC(CNS(=O)(=O)c2cccc(Cl)c2F)CC1
15.5 nM | 46 nM | COc1ccccc1OCCN1CCC(CNS(=O)(=O)c2cccc(Cl)c2)CC1
608 nM | 52 nM | COc1ccccc1OCCN1CCC(NS(=O)(=O)c2cncc3ccccc23)CC1
599 nM | 81 nM | COc1ccc(S(=O)(=O)NCC2CCN(CCOc3ccccc3OC)CC2)cc1OC
105 nM | 95 nM | CC(C)Oc1ccccc1OCCN1CCC(CNS(=O)(=O)c2cccc3cccnc23)CC1
515 nM | 90 nM | COc1ccccc1OCCN1CCC(CNS(=O)(=O)c2cncc3ccccc23)CC1
42.1 nM | 71 nM | CC(C)Oc1ccccc1OCCN1CCC(CNS(=O)(=O)c2cccc(Cl)c2F)CC1
461 nM | 99 nM | COc1ccc(S(=O)(=O)NC2CCN(CCOc3ccccc3OC)CC2)cc1OC
